Results taken from ChEMBL document CHEMBL5712081, “Signaling function of PRC2 is essential for TCR-driven T cell responses” (J Exp Med, 2018).
The source made the active and inactive calls. The rule behind the calls is not given here.

Tests used:
CD4+ T cell [1] = experiment: Down-regulation of Erk phosphorylation in TCR-triggered human CD4+ T cell by Western blotting analysis; format: functional, cell-based
In short: (§1)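 Purified CD4+ T cells in DMSO or inhibitor were coated with 10 μg/ml anti-CD3 and 2.5 μg/ml anti-CD28 on ice for 20 min. They were cross-linked with 20 μg/ml anti-hamster IgG for 2 or 10 min at 37°C, then lysed in 0.5% NP-40 buffer. pErk1/2 (T202/Y204) was read by Western blot and normalized to total Erk. Three independent experiments.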

CD4+ T cell [2] = experiment: Down-regulation of Mek1/2 at S217/221 phosphorylation in TCR-triggered human CD4+ T cell at 10 uM by Western blotting analysis; format: functional, cell-based
In short: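 CD4+ T cells in DMSO or 10 µM inhibitor were stimulated with anti-CD3 plus anti-CD28 antibodies. pMek1/2 (S217/221) was measured by Western blot and normalized to total Mek1. Three independent experiments.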

CD4+ T cell [3] = experiment: Effect on Erk phosphorylation in TCR-triggered human CD4+ T cell at 10 uM by Western blotting analysis; format: functional, cell-based; in short: as §1
[4] = biological target: T1, Histone-lysine N-methyltransferase EZH1 (Homo sapiens) (UniProt Q92800); experiment: Inhibition of EZH1 (unknown origin) at 2 nM
T1 sequence (whole entry): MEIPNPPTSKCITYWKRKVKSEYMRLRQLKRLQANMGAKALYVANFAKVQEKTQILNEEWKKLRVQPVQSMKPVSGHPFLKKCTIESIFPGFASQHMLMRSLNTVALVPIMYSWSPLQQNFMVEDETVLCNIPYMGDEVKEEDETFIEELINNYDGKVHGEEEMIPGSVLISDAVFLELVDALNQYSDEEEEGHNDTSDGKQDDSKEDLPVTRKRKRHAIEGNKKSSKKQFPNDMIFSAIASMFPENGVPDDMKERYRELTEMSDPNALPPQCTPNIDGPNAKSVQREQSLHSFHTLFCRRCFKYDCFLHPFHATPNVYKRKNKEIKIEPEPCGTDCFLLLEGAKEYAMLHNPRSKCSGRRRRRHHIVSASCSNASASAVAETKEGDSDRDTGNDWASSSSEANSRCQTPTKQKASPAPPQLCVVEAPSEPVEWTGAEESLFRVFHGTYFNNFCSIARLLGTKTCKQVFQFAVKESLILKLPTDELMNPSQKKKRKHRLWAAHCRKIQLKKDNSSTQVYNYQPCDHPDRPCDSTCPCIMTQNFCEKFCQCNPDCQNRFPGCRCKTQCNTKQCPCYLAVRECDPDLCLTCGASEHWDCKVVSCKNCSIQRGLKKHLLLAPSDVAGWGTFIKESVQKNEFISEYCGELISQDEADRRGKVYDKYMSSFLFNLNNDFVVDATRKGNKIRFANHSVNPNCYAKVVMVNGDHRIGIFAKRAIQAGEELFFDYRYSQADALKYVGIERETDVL

[5] = biological target: Histone-lysine N-methyltransferase EZH2 (Homo sapiens) (UniProt Q15910); experiment: Inhibition of EZH2 (unknown origin) at 45 nM
Chain of Histone-lysine N-methyltransferase EZH2 (Homo sapiens) (Q15910 whole entry, looked up): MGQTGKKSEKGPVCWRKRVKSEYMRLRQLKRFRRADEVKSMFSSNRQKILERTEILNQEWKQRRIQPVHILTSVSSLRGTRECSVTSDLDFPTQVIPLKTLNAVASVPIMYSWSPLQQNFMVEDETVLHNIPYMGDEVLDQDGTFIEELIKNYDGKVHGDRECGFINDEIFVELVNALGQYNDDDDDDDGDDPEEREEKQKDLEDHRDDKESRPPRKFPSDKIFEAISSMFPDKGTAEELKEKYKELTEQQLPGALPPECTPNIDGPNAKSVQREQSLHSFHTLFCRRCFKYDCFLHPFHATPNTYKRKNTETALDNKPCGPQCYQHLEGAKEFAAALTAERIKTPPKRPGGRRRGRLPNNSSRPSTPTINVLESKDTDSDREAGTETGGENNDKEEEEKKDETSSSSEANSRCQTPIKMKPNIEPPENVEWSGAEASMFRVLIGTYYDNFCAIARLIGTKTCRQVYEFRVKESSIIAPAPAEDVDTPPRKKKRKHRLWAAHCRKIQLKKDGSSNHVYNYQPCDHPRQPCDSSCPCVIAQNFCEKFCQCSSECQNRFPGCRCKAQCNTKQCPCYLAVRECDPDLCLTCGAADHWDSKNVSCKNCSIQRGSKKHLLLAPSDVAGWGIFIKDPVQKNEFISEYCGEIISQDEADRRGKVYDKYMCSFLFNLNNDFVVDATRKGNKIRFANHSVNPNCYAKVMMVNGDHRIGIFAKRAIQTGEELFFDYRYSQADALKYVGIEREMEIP

[6] = biological target: T1, Histone-lysine N-methyltransferase EZH1 (Homo sapiens); experiment: Inhibition of Ezh1 in human CD4+ T cell by mass spectrometry analysis; format: cell-based
CD4+ T cell [7] = experiment: Down-regulation of Erk phosphorylation in human CD4+ T cell upto 50 uM by Western blotting analysis; format: functional, cell-based; in short: as §1
Mus musculus [8] = experiment: Protection against Foxp3-DTR expressing C57BL/6 autoimmune mouse model assessed as reversal of splenomegaly at 150 mg/kg after 8 days of Dtx treatment for 5 days; format: functional, organism-based; details: time 5.0 day
In short: (§2)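 Foxp3-DTR mice were given DTx to deplete Treg cells, with 150 mg/kg inhibitor either at the same time or from day 8 onward. Splenic Foxp3+ Treg frequency was measured, spleen and lymph node size was photographed, and total lymphoid cells in lymph nodes were counted per mouse.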

CD4+ T cell [9] = experiment: Down-regulation of Erk phosphorylation in human CD4+ T cell upto 50 uM in the presence of PMA by Western blotting analysis; format: functional, cell-based
In short: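 Purified CD4+ T cells in DMSO or inhibitor were given prewarmed medium with 5 ng/ml PMA for 10 min at 37°C and lysed in 0.5% NP-40 buffer. pErk1/2 (T202/Y204) was detected by Western blot and normalized to total Erk1/2. Three independent experiments.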

CD4+ T cell [10] = experiment: Downregulation of Erk phosphorylation in TCR-triggered human CD4+ T cell at 10 uM by Western blotting analysis; format: functional, cell-based; in short: as §1
Mus musculus [11] = experiment: Protection against Foxp3-DTR expressing C57BL/6 autoimmune mouse model assessed as prevention of regulatory t cell depletion at 150 mg/kg after 8 days of Dtx treatment for 5 days; format: functional, organism-based; details: time 5.0 day; in short: as §2
Mus musculus [12] = experiment: Protection activity against Foxp3-DTR expressing C57BL/6 autoimmune mouse model assessed as decrease in number of Ki67+ cells at 150 mg/kg after 8 days of Dtx treatment for 5 days; format: functional, organism-based; details: time 5.0 day
In short: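 Foxp3-DTR mice were given DTx, and 150 mg/kg inhibitor was started on day 8 after DTx initiation. Ki67+ dividing CD19+ B, CD4+ and CD8+ T cells in lymph nodes were measured per mouse. Two experiments, n = 4–15, unpaired Student's t test.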

[13] = biological target: T2, Histone-lysine N-methyltransferase EZH1 (Homo sapiens, UniProt Q92800); experiment: Inhibition of human EZH1
T2 sequence (Q92800 whole entry): T1 sequence (whole entry)

Mus musculus [14] = experiment: Antiinflammatory activity in Foxp3-DTR expressing C57BL/6 autoimmune mouse model assessed as decrease in T-cells at 150 mg/kg after 8 days of Dtx treatment for 5 days; format: functional, organism-based; details: time 5.0 day
In short: (§3)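 Foxp3-DTR mice were depleted of Treg cells by DTx injection. They received 150 mg/kg inhibitor either together with DTx or starting on day 8 after DTx began. Total cells and T cells, B cells, granulocytes and macrophages in secondary lymphoid organs were counted.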

Mus musculus [15] = experiment: Antiinflammatory activity in Foxp3-DTR expressing C57BL/6 autoimmune mouse model assessed as decrease in B-cells at 150 mg/kg after 8 days of Dtx treatment for 5 days; format: functional, organism-based; details: time 5.0 day; in short: as §3
Mus musculus [16] = experiment: Antiinflammatory activity in Foxp3-DTR expressing C57BL/6 autoimmune mouse model assessed as decrease in granulocytes at 150 mg/kg after 8 days of Dtx treatment for 5 days; format: functional, organism-based; details: time 5.0 day; in short: as §3
Mus musculus [17] = experiment: Antiinflammatory activity in Foxp3-DTR expressing C57BL/6 autoimmune mouse model assessed as decrease in macrophages at 150 mg/kg after 8 days of Dtx treatment for 5 days; format: functional, organism-based; details: time 5.0 day; in short: as §3
CD4+ T cell [18] = experiment: Anti-proliferative activity against TCR induced mouse CD4+ T cell

Row | SMILES | Activity (CD4+ T cell [1]) | Activity (CD4+ T cell [2]) | Activity (CD4+ T cell [3]) | inhibition [4] | inhibition [5] | inhibition [6] | Activity (CD4+ T cell [7]) | Activity (Mus musculus [8]) | Activity (CD4+ T cell [9]) | Activity (CD4+ T cell [10]) | Activity (Mus musculus [11]) | Activity (Mus musculus [12]) | IC50 [13] [nM] | Activity (Mus musculus [14]) | Activity (Mus musculus [15]) | Activity (Mus musculus [16]) | Activity (Mus musculus [17]) | Activity (CD4+ T cell [18])
1 | CCCc1cc(C)[nH]c(=O)c1CNC(=O)c1cc(-c2ccc(N3CCN(C(C)C)CC3)nc2)cc2c1cnn2C(C)C | Active | Active | Active | Active | Active | – | – | – | – | – | – | – | – | – | – | – | – | –
2 | CCCc1cc(C)n(C)c(=O)c1CN(C)C(=O)c1cc(-c2ccc(N3CCN(C(C)C)CC3)nc2)cc2c1cnn2C(C)C | inactive | – | – | – | – | – | – | – | – | – | – | – | – | – | – | – | – | –
3 | Cc1cc(C)c(CNC(=O)c2cc(-c3ccc(N4CCN(C)CC4)nc3)cc3c2c(C)cn3C(C)C)c(=O)[nH]1 | – | – | – | – | – | Active | Active | Active | inactive | Active | Active | Active | 633 | Active | Active | Active | Active | Active
